From ChEMBL document CHEMBL5712080, “PRMT5 promotes cell proliferation by inhibiting BTG2 expression via the ERK signaling pathway in hepatocellular carcinoma” (Cancer Med, 2018)
Activity calls are given as the source filed them.

Columns and labels:
Huh-7 [1] = test: Upregulation of BTG2 protein in PRMT5 knockdown human Huh-7 cells at 20 microM for 24 hrs by Western blot analysis; format: functional, cell-based
Outline: (§1)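 Huh7 or SK-Hep1 cells stably carrying lentiviral shRNA against PRMT5, selected 2 weeks in puromycin (final 1 μg/mL), grown in DMEM/10% FBS at 37°C, 5% CO2. Cells pretreated 24 h with 20 μM PD184352 (ERK phosphorylation inhibitor). RIPA lysates run on 8–12% SDS-PAGE, PVDF, 5% milk block, primary antibody overnight at 4°C, HRP secondary, chemiluminescent detection. Histone 3 was the nuclear loading control.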

SK-HEP1 [2] = test: Upregulation of BTG2 protein in PRMT5 knockdown human SK-HEP1 cells at 20 microM for 24 hrs by Western blot analysis; format: functional, cell-based; outline: as §1
[3] = molecular target: Protein arginine N-methyltransferase 5 (Homo sapiens) (UniProt O14744); test: Inhibition of PRMT5 in human Huh-7 cells assessed as H4R3me2s protein level at 500 nM for 4 days by Western blot analysis; format: cell-based; conditions: time 4.0 day
[4] = molecular target: Protein arginine N-methyltransferase 5 (Homo sapiens) (UniProt O14744); test: Inhibition of PRMT5 in human SK-HEP1 cells assessed as H4R3me2s protein level at 500 nM for 4 days by Western blot analysis; format: cell-based; conditions: time 4.0 day
[5] = molecular target: Protein arginine N-methyltransferase 5 (Homo sapiens) (UniProt O14744); test: Inhibition of PRMT5 in human Huh-7 cells assessed as upregulation of BTG2 protein level at 500 nM for 4 days by Western blot analysis; format: cell-based; conditions: time 4.0 day
[6] = molecular target: Protein arginine N-methyltransferase 5 (Homo sapiens) (UniProt O14744); test: Inhibition of PRMT5 in human SK-HEP1 cells assessed as upregulation of BTG2 protein level at 500 nM for 4 days by Western blot analysis; format: cell-based; conditions: time 4.0 day
[7] = molecular target: Protein arginine N-methyltransferase 5 (Homo sapiens) (UniProt O14744); test: Inhibition of PRMT5 in human Huh-7 cells assessed as upregulation of ERK phosphorylation level at 500 nM for 4 days by Western blot analysis; format: cell-based; conditions: time 4.0 day
[8] = molecular target: Protein arginine N-methyltransferase 5 (Homo sapiens) (UniProt O14744); test: Inhibition of PRMT5 in human SK-HEP1 cells assessed as upregulation of ERK phosphorylation level at 500 nM for 4 days by Western blot analysis; format: cell-based; conditions: time 4.0 day
Huh-7 [9] = test: Reversal of H4R3me2s level in human Huh-7 cells at 500 nM for 4 days in presence of PD184352 by Western blotting analysis; format: functional, cell-based; conditions: time 4.0 day
SK-HEP1 [10] = test: Reversal of H4R3me2s level in human SK-HEP1 cells at 500 nM for 4 days in presence of PD184352 by Western blotting analysis; format: functional, cell-based; conditions: time 4.0 day
Huh-7 [11] = test: Reversal of ERK phosphorylation level in human Huh-7 cells at 500 nM for 4 days in presence of PD184352 by Western blotting analysis; format: functional, cell-based; conditions: time 4.0 day
SK-HEP1 [12] = test: Reversal of ERK phosphorylation level in human SK-HEP1 cells at 500 nM for 4 days in presence of PD184352 by Western blotting analysis; format: functional, cell-based; conditions: time 4.0 day
Huh-7 [13] = test: Reversal of BTG2 protein level in human Huh-7 cells at 500 nM for 4 days in presence of PD184352 by Western blotting analysis; format: functional, cell-based; conditions: time 4.0 day
SK-HEP1 [14] = test: Reversal of BTG2 protein level in human SK-HEP1 cells at 500 nM for 4 days in presence of PD184352 by Western blotting analysis; format: functional, cell-based; conditions: time 4.0 day

Chain of Protein arginine N-methyltransferase 5 (Homo sapiens) (O14744 whole entry): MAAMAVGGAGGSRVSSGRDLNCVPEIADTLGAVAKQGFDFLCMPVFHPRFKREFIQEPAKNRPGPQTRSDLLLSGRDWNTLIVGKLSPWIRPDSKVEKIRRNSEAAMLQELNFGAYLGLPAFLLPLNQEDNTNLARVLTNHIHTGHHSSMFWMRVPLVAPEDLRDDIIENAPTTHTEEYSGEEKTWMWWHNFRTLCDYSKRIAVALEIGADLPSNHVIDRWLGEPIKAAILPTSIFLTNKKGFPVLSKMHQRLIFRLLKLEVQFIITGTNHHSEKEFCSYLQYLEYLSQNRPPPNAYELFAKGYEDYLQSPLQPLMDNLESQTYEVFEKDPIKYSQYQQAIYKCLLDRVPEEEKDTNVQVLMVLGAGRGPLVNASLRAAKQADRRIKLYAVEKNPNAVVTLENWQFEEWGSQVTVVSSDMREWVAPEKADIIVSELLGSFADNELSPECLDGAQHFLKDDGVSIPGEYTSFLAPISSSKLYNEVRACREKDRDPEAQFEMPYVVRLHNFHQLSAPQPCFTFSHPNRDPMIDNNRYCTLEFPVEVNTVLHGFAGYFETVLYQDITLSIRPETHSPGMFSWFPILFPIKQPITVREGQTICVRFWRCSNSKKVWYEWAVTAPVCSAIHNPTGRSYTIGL

O=C(NOCC1CC1)c1ccc(F)c(F)c1Nc1ccc(I)cc1Cl
active: Activity (Huh-7 [1]) | Activity (SK-HEP1 [2])

O=C(NC[C@H](O)CN1CCc2ccccc2C1)c1ccnc(NC2CCC2)c1
active: inhibition [3] | inhibition [4] | inhibition [5] | inhibition [6] | inhibition [7] | inhibition [8] | Activity (Huh-7 [9]) | Activity (SK-HEP1 [10]) | Activity (Huh-7 [11]) | Activity (SK-HEP1 [12]) | Activity (Huh-7 [13]) | Activity (SK-HEP1 [14])
